Test results: ChEMBL document CHEMBL1157826 (J Med Chem, 2010)
Activity calls are given as the source filed them. No cut-off for these calls is given here.

What was measured:
BP3 = test: Induction of apoptosis in human BP3 cells after 1 to 2 days by FITC-conjugated annexin V and propidium iodide staining-based FACS analysis; format: functional, cell-based
MEF [1] = test: Induction of apoptosis in Bak/Bax double knockout MEF at 30 uM after 24 hrs by FITC-conjugated annexin V and propidium iodide staining-based FACS analysis; format: functional; settings: Mus musculus
How it was run: (§1)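 Next day, compound was added at final 0, 2.5, 5.0, 7.5, 10 and 30 μM. The following day, floating and trypsinized adherent cells were pooled and stained with Annexin V-FITC/PI. Cells negative for both were scored viable by flow cytometry.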

MEF [2] = test: Induction of apoptosis in MEF expressing wild type Bcl-2 protein at 30 uM after 24 hrs by FITC-conjugated annexin V and propidium iodide staining-based FACS analysis; format: functional, cell-based; settings: Mus musculus; how it was run: as §1
Mus musculus [3] = test: Toxicity in BALB/c mouse xenografted with Mcl-1 overexpressing human M2182 cells at 10 to 25 mg/mg, ip administered 9 times every 2 days; format: organism-based; settings: in vivo, 48 h
How it was run: (§2)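 Athymic nude male mice bearing bilateral s.c. M2182-Luc tumors (~75 mm3) received i.p. doses every 2 days, nine injections in all, in ethanol/Cremophor EL/saline 10:10:80 (500 μL). At least five animals per group. Tolerability was judged by signs of toxicity over the course of treatment.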

M2182 [4] = test: Antitumor activity against Mcl-1 overexpressing human M2182 cells xenografted in BALB/c mouse assessed as reduction of tumor size at 25 mg/kg, ip administered 9 times every 2 days; format: functional, organism-based; set-up: dose 25 mg/kg
How it was run: (§3)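 Dosing started at visible tumors of ~75 mm3 (~5–6 days): i.p. every 2 days, nine injections in all, in ethanol/Cremophor EL/saline 10:10:80 (500 μL). Vehicle controls were used, with at least five mice per group. Tumors were followed by luciferin (150 mg/kg i.p.) bioluminescence imaging and excised at study end.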

M2182 [5] = test: Antitumor activity against Mcl-1 overexpressing human M2182 cells xenografted in BALB/c mouse assessed as complete inhibition of tumor growth at 25 mg/kg, ip administered 9 times every 2 days; format: functional, organism-based; set-up: dose 25 mg/kg; how it was run: as §3
M2182 [6] = test: Antitumor activity against Mcl-1 overexpressing human M2182 cells xenografted in BALB/c mouse assessed as reduction of tumor size at 10 mg/kg, ip administered 9 times every 2 days; format: functional, organism-based; set-up: dose 10 mg/kg; how it was run: as §3
MEF [7] = test: Induction of apoptosis in Bak/Bax double knockout MEF at […] after 24 hrs by FITC-conjugated annexin V and propidium iodide staining-based FACS analysis; format: functional, cell-based; settings: Mus musculus; how it was run: as §1
[8] = Chemical stability at 10 mmol/L after 80 days at 21 degC by LC/MS/MS analysis; format: physicochemical; settings: 1920 h, 10000 µM
[9] = Chemical stability at 10 mmol/L after 80 days at 37 degC by LC/MS/MS analysis; format: physicochemical; settings: 1920 h, 10000 µM
[10] = Antitumor activity against Mcl-1 overexpressing human M2182 cells xenografted in BALB/c mouse assessed as inhibition of tumor growth at 3 mg/kg, ip administered 9 times every 2 days; format: functional; set-up: scale not given: the % may be the effect or the level left; settings: route intraperitoneal; how it was run: as §3
[11] = Chemical stability at 10 mmol/L after 80 days at -20 degC by LC/MS/MS analysis; format: physicochemical; settings: 1920 h, 10000 µM
[12] = Chemical stability at 10 mmol/L after 80 days at 42 degC by LC/MS/MS analysis; format: physicochemical; settings: 1920 h, 10000 µM
Mus musculus [13] = test: Reduction of Bcl-2 accumulation in human Bcl2 expressing B6 transgenic mouse assessed as induction of spleen shrinkage at 42 mg/kg, ip administered as single dose after 24 hrs; format: functional; set-up: scale not given: the % may be the effect or the level left; settings: route intraperitoneal
How it was run: (§4)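 Age- and sex-matched B6 transgenic mice (human BCL-2 minigene fused to the IgH locus/enhancer, not yet lymphomatous; two per compound) received a single i.p. dose in 500 μL ethanol/Cremophor EL/saline 10:10:80. Controls received vehicle alone. Mice were killed with Avertin 24 h later and spleens weighed. Shrinkage was expressed as percent reduction versus controls.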

Mus musculus [14] = test: Reduction of Bcl-2 accumulation in human Bcl2 expressing B6 transgenic mouse assessed as reduction in spleen weight at 42 mg/kg, ip administered as single dose after 24 hrs; format: functional; settings: route intraperitoneal; for inhibition in vivo at 42 mg/kg: Mus musculus, B6, Spleen, ip, 24 h; how it was run: as §4
Mus musculus [15] = test: Toxicity in BALB/c mouse xenografted with Mcl-1 overexpressing human M2182 cells at 1 to 5 mg/mg, ip administered 9 times every 2 days; format: organism-based; settings: in vivo, 48 h; how it was run: as §2
Liver microsomes = test: (§5) Metabolic stability in rat liver microsomes at 4 uM after 40 mins by LC/MS/MS analysis; format: ADME, Microsome; settings: microsomes, 40 min, 4 µM
How it was run: (§6)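 Test compounds were incubated in rat liver microsomal preparations for 40 min, and the fraction of compound remaining or degraded was reported.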

M2182 [16] = test: Antitumor activity against Mcl-1 overexpressing human M2182 cells xenografted in BALB/c mouse assessed as complete inhibition of tumor growth at 5 mg/kg, ip administered 9 times every 2 days; format: functional, organism-based; set-up: dose 5 mg/kg; how it was run: as §3
M2182 [17] = test: Antitumor activity against Mcl-1 overexpressing human M2182 cells xenografted in BALB/c mouse assessed as reduction of tumor size at 1 to 5 mg/kg, ip administered 9 times every 2 days; format: functional, organism-based; how it was run: as §3
[18] = as §5; format: ADME, Microsome; settings: liver microsomes, read-out: Stability; how it was run: as §6
Bcl-2-like protein 1 = Bcl-2-like protein 1 (Homo sapiens, UniProt Q07817); test: Displacement of FITC-labeled Bak BH3 peptide from Bcl-XL after 30 mins by fluorescence polarization assay
Bcl-2-like protein 1, sequence (Q07817 whole entry): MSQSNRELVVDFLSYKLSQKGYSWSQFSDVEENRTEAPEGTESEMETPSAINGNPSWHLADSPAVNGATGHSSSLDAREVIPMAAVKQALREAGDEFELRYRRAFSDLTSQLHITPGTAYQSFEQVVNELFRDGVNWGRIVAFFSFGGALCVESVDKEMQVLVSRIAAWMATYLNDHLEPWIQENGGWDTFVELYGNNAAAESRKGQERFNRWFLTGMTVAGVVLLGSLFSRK

Cc1cc2c(C(=O)NC[C@@H](C)c3ccccc3)c(O)c(O)cc2c(O)c1-c1c(C)cc2c(C(=O)NC[C@@H](C)c3ccccc3)c(O)c(O)cc2c1O
Activity (BP3): Dose-dependent effect | Activity (MEF [1]): Active | Activity (MEF [2]): Active

Cc1cc2c(C(=O)NC[C@H](C)c3ccccc3)c(O)c(O)cc2c(O)c1-c1c(C)cc2c(C(=O)NC[C@H](C)c3ccccc3)c(O)c(O)cc2c1O
Activity (BP3): Dose-dependent effect

Cc1cc2c(C(=O)NCC(C)c3ccccc3)c(O)c(O)cc2c(O)c1-c1c(C)cc2c(C(=O)NCC(C)c3ccccc3)c(O)c(O)cc2c1O (racemic)
Activity (Mus musculus [3]): Non-toxic | Activity (M2182 [4]): Active | Activity (M2182 [5]): Active | Activity (M2182 [6]): inactive | Activity (MEF [7]): Active

Cc1cc2c(C(=O)NC[C@H](C)c3ccccc3)c(O)c(O)cc2c(O)c1-c1c(C)cc2c(C(=O)NC[C@H](C)c3ccccc3)c(O)c(O)cc2c1O (single isomer, unassigned; atropisomer) [listing 1 of 2 here]
Stability [8]: Stable | Stability [9]: Stable | Activity [10]: 40% | Stability [11]: Stable | Stability [12]: Stable | Activity (Mus musculus [13]; 42 mg/kg): 65% | inhibition in vivo at 42 mg/kg (Mus musculus [14]): > 30% | Activity (Mus musculus [15]): Non-toxic | Stability (Liver microsomes): 41%

Cc1cc2c(C(=O)NC[C@@H](C)c3ccccc3)c(O)c(O)cc2c(O)c1-c1c(C)cc2c(C(=O)NC[C@@H](C)c3ccccc3)c(O)c(O)cc2c1O (single isomer, unassigned; atropisomer) [listing 1 of 2 here]
Stability [8]: Stable | Stability [9]: Stable | Stability [11]: Stable | Stability [12]: Stable | Activity (Mus musculus [13]): <=40% | inhibition in vivo at 42 mg/kg (Mus musculus [14]): ≤ 20% | Stability (Liver microsomes): 42%

Cc1cc2c(C(=O)NC[C@@H](C)c3ccccc3)c(O)c(O)cc2c(O)c1-c1c(C)cc2c(C(=O)NC[C@@H](C)c3ccccc3)c(O)c(O)cc2c1O (single isomer, unassigned; atropisomer) [listing 2 of 2 here]
Activity (BP3): Dose-dependent effect

Cc1cc2c(C(=O)NC[C@H](C)c3ccccc3)c(O)c(O)cc2c(O)c1-c1c(C)cc2c(C(=O)NC[C@H](C)c3ccccc3)c(O)c(O)cc2c1O (single isomer, unassigned; atropisomer) [listing 2 of 2 here]
Activity (M2182 [16]): Active | Activity (BP3): Dose-dependent effect | Activity (M2182 [17]): Active | Activity (MEF [2]): Active

Cc1cc2c(C(=O)NC[C@H](C)c3ccccc3)c(O)c(O)cc2c(O)c1-c1c(C)cc2c(C(=O)NC[C@H](C)c3ccccc3)c(O)c(O)cc2c1O [1,1',6,6',7,7'-HEXAHYDROXY-3,3'-DIMETHYL-N5-((R)-2-PHENYLPROPYL)-N5'-((R)-2-PHENYLPROPYL)-2,2'-BINAPHTHYL-5,5'-DICARBOXAMIDE (ATROPISOMERIC MIX)]
Activity (Mus musculus [3]): Non-toxic | Activity (Mus musculus [13]; 42 mg/kg): <=40% | inhibition (INH) (Mus musculus [14]; 42 mg/kg): <=20% | remaining at 40 min, 4 µM [18]: 28%

Cc1cc2c(C(=O)NC[C@@H](C)c3ccccc3)c(O)c(O)cc2c(O)c1-c1c(C)cc2c(C(=O)NC[C@@H](C)c3ccccc3)c(O)c(O)cc2c1O [(S)-1',6,6',7,7'-HEXAHYDROXY-3,3'-DIMETHYL-N5-((S)-2-PHENYLPROPYL)-N5'-((S)-2-PHENYLPROPYL)-2,2'-BINAPHTHYL-5,5'-DICARBOXAMIDE (ATROPISOMERIC MIX)]
remaining at 40 min, 4 µM [18]: 41%

Cc1cc2c(C(C)C)c(O)c(O)c(C=O)c2c(O)c1-c1c(C)cc2c(C(C)C)c(O)c(O)c(C=O)c2c1O [GOSSYPOL]
IC50 (Bcl-2-like protein 1): 540 nM
